Measured values reported in ChEMBL document CHEMBL4138297, “N-Leucinyl Benzenesulfonamides as Structurally Simplified Leucyl-tRNA Synthetase Inhibitors” (ACS Med Chem Lett, 2018).
pIC50, pKd: −log10 of the molar value. ≈ marks a conversion by molar mass, not a printed value. Calls of active or inactive are those of the source. The rule behind the calls is not given here.

Key:
Leucine--tRNA ligase [1] = target: T1, Leucine--tRNA ligase (Escherichia coli (strain K12), UniProt P07813); experiment: Displacement of IK-698 from Escherichia coli LeuRS by isothermal titration calorimetric calorimetry
Leucine--tRNA ligase [2] = target: T2, Leucine--tRNA ligase (Staphylococcus aureus (strain NCTC 8325), UniProt Q2FXH2); experiment: Inhibition of Staphylococcus aureus LeuRS expressed in Escherichia coli M15 cells assessed as reduction in ATP consumption
T2 sequence (Q2FXH2 whole entry): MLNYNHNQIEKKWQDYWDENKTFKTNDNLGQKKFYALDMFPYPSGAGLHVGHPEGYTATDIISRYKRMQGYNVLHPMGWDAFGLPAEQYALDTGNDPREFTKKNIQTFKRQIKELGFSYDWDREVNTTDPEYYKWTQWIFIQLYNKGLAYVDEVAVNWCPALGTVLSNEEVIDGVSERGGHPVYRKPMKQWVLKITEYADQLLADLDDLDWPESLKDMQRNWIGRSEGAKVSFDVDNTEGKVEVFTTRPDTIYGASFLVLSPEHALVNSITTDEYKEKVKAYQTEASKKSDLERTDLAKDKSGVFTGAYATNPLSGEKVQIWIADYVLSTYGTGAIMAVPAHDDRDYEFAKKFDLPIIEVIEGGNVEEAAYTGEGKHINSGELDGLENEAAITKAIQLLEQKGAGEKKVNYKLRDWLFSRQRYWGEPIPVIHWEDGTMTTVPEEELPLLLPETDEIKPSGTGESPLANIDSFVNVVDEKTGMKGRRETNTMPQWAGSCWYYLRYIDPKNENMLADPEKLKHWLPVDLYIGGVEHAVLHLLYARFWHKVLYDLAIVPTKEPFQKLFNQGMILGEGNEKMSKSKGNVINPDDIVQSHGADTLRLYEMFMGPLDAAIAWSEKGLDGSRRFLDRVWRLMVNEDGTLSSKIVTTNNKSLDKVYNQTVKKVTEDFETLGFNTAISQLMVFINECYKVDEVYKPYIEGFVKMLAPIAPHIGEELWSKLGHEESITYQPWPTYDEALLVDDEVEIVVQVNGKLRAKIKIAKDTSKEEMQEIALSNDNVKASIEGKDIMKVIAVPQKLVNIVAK

[3] = target: T3, Leucine--tRNA ligase, cytoplasmic (Homo sapiens, UniProt Q9P2J5); experiment: Inhibition of human LeuRS assessed as reduction in ATP consumption
Leucine--tRNA ligase [4] = target: T1, Leucine--tRNA ligase; experiment: Inhibition of Escherichia coli LeuRS expressed in Escherichia coli M15 cells assessed as reduction in ATP consumption
Escherichia coli [5] = experiment: Antibacterial activity against Escherichia coli BW25113 harboring tolC deletion mutant after 18 hrs by broth microdilution method; assay type: functional, organism-based
Method in brief: (§1)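 MIC (ug/mL) against single-gene deletion derivatives of the standard laboratory E. coli strain BW25113 lacking multidrug efflux components (ΔacrA, ΔacrB, ΔtolC). The parent BW25113 strain was tested alongside.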

Escherichia coli [6] = experiment: Antibacterial activity against Escherichia coli BW25113 harboring AcrB deletion mutant after 18 hrs by broth microdilution method; assay type: functional, organism-based; method in brief: as §1
Escherichia coli [7] = experiment: Antibacterial activity against Escherichia coli BW25113 harboring AcrA deletion mutant after 18 hrs by broth microdilution method; assay type: functional, organism-based; method in brief: as §1
[8] = target: T3, Leucine--tRNA ligase, cytoplasmic; experiment: Inhibition of human cytoplasmic LeuRS assessed as reduction in protein synthesis measured after 10 mins in presence of [3H]Leu by scintillation counting method
[9] = target: T4, Leucyl-tRNA synthetase, putative (Trypanosoma brucei brucei (strain 927/4 GUTat10.1), UniProt Q386D9); experiment: Inhibition of Trypanosoma brucei LeuRS assessed as reduction in protein synthesis pretreated for 20 mins in presence of [14C]Leu followed by ATP addition measured after 15 mins by scintillation counting method
T4 sequence (Q386D9 whole entry): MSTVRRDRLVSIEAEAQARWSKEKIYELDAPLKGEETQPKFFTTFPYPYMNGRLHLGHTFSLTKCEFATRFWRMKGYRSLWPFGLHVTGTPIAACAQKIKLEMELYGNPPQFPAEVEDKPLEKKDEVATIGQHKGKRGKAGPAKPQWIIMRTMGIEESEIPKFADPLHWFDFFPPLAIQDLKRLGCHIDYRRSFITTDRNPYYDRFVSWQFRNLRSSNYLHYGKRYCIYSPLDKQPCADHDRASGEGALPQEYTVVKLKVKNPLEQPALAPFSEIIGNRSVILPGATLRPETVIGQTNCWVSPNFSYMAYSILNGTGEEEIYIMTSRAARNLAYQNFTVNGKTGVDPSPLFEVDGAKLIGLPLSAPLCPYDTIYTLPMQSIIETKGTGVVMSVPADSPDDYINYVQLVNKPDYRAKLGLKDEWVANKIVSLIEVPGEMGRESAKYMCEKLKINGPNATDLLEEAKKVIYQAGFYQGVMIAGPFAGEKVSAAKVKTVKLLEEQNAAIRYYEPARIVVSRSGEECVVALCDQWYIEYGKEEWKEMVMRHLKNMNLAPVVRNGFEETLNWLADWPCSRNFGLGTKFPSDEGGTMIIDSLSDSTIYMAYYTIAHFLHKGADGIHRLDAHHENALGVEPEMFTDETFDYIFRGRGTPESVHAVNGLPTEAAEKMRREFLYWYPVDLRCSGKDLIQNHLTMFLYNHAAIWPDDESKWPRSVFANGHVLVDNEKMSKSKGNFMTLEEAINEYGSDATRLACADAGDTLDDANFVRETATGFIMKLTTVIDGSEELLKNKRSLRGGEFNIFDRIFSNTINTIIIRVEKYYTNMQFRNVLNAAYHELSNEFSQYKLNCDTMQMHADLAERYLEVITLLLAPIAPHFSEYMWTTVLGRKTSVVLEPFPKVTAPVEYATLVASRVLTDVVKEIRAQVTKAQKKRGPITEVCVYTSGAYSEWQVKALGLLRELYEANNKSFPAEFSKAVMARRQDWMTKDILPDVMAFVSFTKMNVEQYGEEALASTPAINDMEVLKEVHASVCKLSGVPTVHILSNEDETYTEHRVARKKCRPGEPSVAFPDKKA

Leucine--tRNA ligase [10] = target: T1, Leucine--tRNA ligase; experiment: Binding affinity to Escherichia coli LeuRS by isothermal titration calorimetric calorimetry
Pseudomonas aeruginosa = experiment: Antibacterial activity against Pseudomonas aeruginosa PAO1 after 18 hrs by broth microdilution method; assay type: functional; conditions: PAO1, 18 h
Escherichia coli [11] = experiment: Antibacterial activity against Escherichia coli BW25113 after 18 hrs by broth microdilution method; assay type: functional; conditions: BW25113, 18 h
Method in brief: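 Standard laboratory E. coli strain BW25113, wild type for efflux; MIC recorded in ug/mL. The same susceptibility testing was also run on BW25113 derivatives deleted for the multidrug efflux components tolC, acrA or acrB.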

Staphylococcus aureus = experiment: Antibacterial activity against Staphylococcus aureus JE2 after 18 hrs by broth microdilution method; assay type: functional; conditions: JE2, 18 h
Escherichia coli [12] = experiment: Antibacterial activity against Escherichia coli ATCC 25922 after 18 hrs by broth microdilution method; assay type: functional; conditions: ATCC 25922, 18 h
Enterobacter cloacae = experiment: Antibacterial activity against Enterobacter cloacae clinical isolate after 18 hrs by broth microdilution method; assay type: functional
Acinetobacter baumannii = experiment: Antibacterial activity against Acinetobacter spp ATCC 19606 after 18 hrs by broth microdilution method; assay type: functional; conditions: ATCC 19606 = CIP 70.34 = JCM 6841, 18 h
Klebsiella pneumoniae = experiment: Antibacterial activity against Klebsiella pneumoniae clinical isolate after 18 hrs by broth microdilution method; assay type: functional

T1 sequence (P07813 whole entry): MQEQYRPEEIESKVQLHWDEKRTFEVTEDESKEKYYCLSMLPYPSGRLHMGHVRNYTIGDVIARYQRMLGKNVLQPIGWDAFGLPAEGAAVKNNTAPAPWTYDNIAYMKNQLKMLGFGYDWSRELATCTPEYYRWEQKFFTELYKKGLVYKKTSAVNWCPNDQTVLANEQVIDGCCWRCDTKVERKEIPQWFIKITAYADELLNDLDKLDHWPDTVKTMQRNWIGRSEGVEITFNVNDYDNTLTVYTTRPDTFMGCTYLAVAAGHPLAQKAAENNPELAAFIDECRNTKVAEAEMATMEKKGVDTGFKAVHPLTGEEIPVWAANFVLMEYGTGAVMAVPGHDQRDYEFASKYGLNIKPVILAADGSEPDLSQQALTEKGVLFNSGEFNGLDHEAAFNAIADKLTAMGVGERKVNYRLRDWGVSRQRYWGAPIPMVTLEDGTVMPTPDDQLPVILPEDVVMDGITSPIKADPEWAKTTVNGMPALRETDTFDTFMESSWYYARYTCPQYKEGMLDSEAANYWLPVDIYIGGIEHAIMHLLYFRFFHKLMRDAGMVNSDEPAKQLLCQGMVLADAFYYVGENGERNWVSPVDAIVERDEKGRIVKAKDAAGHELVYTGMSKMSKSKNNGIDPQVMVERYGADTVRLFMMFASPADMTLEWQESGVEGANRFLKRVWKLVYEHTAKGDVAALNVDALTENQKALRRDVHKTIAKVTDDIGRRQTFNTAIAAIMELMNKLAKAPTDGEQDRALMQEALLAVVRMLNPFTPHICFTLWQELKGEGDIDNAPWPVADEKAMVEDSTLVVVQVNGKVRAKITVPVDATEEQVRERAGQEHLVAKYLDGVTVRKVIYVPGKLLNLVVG
T3 sequence (Q9P2J5 whole entry): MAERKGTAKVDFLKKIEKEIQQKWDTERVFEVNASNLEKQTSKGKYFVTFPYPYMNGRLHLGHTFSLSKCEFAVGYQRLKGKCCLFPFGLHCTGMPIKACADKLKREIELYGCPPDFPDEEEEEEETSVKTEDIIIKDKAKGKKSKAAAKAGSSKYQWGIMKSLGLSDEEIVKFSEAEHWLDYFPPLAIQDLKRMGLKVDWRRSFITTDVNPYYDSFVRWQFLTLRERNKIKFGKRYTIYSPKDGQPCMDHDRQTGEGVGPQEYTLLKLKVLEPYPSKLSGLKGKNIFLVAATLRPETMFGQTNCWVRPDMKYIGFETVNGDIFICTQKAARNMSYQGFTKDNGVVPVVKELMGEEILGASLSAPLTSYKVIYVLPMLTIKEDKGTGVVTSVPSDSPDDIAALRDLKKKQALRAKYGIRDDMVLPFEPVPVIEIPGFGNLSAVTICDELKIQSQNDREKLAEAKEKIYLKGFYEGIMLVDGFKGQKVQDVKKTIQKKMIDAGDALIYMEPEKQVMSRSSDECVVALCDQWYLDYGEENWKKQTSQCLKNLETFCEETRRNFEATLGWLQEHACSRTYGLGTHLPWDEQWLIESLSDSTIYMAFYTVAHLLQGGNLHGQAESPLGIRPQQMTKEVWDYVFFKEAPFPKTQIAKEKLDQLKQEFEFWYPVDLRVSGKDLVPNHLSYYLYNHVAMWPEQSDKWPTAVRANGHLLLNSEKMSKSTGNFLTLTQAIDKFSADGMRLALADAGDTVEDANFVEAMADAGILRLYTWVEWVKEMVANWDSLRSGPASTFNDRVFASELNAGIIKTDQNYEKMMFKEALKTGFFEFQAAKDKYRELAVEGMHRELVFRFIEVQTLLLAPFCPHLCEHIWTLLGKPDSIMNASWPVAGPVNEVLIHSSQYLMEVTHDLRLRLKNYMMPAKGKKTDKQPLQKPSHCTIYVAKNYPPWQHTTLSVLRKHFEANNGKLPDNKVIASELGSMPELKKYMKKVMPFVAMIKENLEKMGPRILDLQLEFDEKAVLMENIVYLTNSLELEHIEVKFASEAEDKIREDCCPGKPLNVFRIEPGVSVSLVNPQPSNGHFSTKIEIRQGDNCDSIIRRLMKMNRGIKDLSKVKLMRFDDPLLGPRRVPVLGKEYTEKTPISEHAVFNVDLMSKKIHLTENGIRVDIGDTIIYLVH

## CC(C)C[C@H](N)C(=O)NS(=O)(=O)c1cccc(-c2ccnc(N)n2)c1
Leucine--tRNA ligase [1]
  pKd: 7.84
Leucine--tRNA ligase [2]
  pIC50: 5.04
[3]
  pIC50: 5.41

## Cc1cc(-c2cccc(S(=O)(=O)NC(=O)[C@@H](N)CC(C)C)c2)nc(N)n1
Leucine--tRNA ligase [1]
  pKd: 8.00
Leucine--tRNA ligase [2]
  pIC50: 5.36
Leucine--tRNA ligase [4]
  pIC50: 7.39
Escherichia coli [5]
  Activity: Active
Escherichia coli [6]
  Activity: Active
[3]
  pIC50: 6.80
Escherichia coli [7]
  Activity: Active

## CC(C)C[C@H](N)C(=O)NS(=O)(=O)c1cccc(NC(=S)NC(=O)COc2ccc(Br)cc2Cl)c1
[8]
  pIC50: 5.35
[9]
  pIC50: 5.96

## CC(C)C[C@H](N)C(=O)NS(=O)(=O)c1cccc(-c2cccc(N)n2)c1
Leucine--tRNA ligase [1]
  pKd: 7.86
Leucine--tRNA ligase [2]
  pIC50: 5.77
Leucine--tRNA ligase [4]
  pIC50: 7.64
[3]
  pIC50: 6.07

## CC(C)C[C@H](N)C(=O)NS(=O)(=O)c1ccc2ccccc2c1
Leucine--tRNA ligase [1]
  pKd: 7.19
[3]
  pIC50: 6.66

## CC(C)C[C@H](N)C(=O)NS(=O)(=O)c1cccc(-c2ccnc(N)c2)c1
Leucine--tRNA ligase [1]
  pKd: 7.89
Leucine--tRNA ligase [2]
  pIC50: 6.19
Leucine--tRNA ligase [4]
  pIC50: 7.85
[3]
  pIC50: 6.31

## Cc1cc(-c2cccc(S(=O)(=O)NC(=O)[C@@H](N)CC(C)C)c2)ncn1
Leucine--tRNA ligase [1]
  pKd: 7.66
Leucine--tRNA ligase [2]
  pIC50: 5.57
Leucine--tRNA ligase [4]
  pIC50: 7.33
[3]
  pIC50: 5.70

## CC(C)C[C@H](N)C(=O)NS(=O)(=O)c1ccccc1
Leucine--tRNA ligase [10]
  pKd: 7.03
Pseudomonas aeruginosa
  MIC: 64 µg/mL (≈ 237 µM)
Escherichia coli [11]
  MIC: > 128 µg/mL
Staphylococcus aureus
  MIC: > 256 µg/mL
Escherichia coli [12]
  MIC: 8 µg/mL (≈ 29.6 µM)
Escherichia coli [5]
  Activity: Active
Enterobacter cloacae
  MIC: 128 µg/mL (≈ 473 µM)
[3]
  pIC50: 5.96
Acinetobacter baumannii
  MIC: 64 µg/mL (≈ 237 µM)
Klebsiella pneumoniae
  MIC: 64 µg/mL (≈ 237 µM)

## CC(C)C[C@H](N)C(=O)NS(=O)(=O)c1cccc(-c2cc(-c3ccccc3)nc(N)n2)c1
Leucine--tRNA ligase [1]
  pKd: 7.25
Leucine--tRNA ligase [2]
  pIC50: 5.44
Leucine--tRNA ligase [4]
  pIC50: 6.65
[3]
  pIC50: 7.48

## CC(C)C[C@H](N)C(=O)NS(=O)(=O)c1cccc(-c2ccncc2)c1
Leucine--tRNA ligase [1]
  pKd: 7.96
Leucine--tRNA ligase [2]
  pIC50: 6.04
[3]
  pIC50: 5.92

## CC(C)C[C@H](N)C(=O)NS(=O)(=O)c1cccc(-c2ccccc2)c1
Leucine--tRNA ligase [1]
  pKd: 7.99
Leucine--tRNA ligase [2]
  pIC50: 6.19
[3]
  pIC50: 5.47
